ChEMBL document CHEMBL1148848, “Discovery and preliminary evaluation of 5-(4-phenylbenzyl)oxazole-4-carboxamides as prostacyclin receptor antagonists” (Bioorg Med Chem Lett, 2007)

How the values were obtained:
Prostacyclin receptor [1] = target: T1, Prostacyclin receptor (Homo sapiens, UniProt P43119); test: Displacement of [3H]iloprost from IP receptor in human platelet membrane; format: cell membranes
Summary of the method: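 Filter binding with 0.01 μM [3H]-iloprost and 50 μg human platelet membranes. Incubated 1 h at room temperature in 20 mM Hepes, 5 mM MgCl2, pH 7.4, with or without compound. Compound serially diluted in DMSO, final DMSO 1–10%. Filtered, washed twice with PBS, counted by scintillation.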

Prostacyclin receptor [2] = target: T1, Prostacyclin receptor; test: Antagonist activity at human IP receptor in HEL 92.1.7 cells assessed as inhibition of iloprost-induced cAMP production; format: functional, cell-based
Summary of the method: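 HEL 92.1.7 cells cultured in RPMI with 10% FBS, 10 mM Hepes, 1 mM sodium pyruvate, penicillin/streptomycin. 5000 cells preincubated 15 min at 37 °C with compound in 5 mM Hepes, 0.05% BSA buffer. Stimulated with 0.01 μM iloprost for 15 min at 37 °C. cAMP read by LANCE TR-FRET kit. Data normalized to max/min controls; IC50 from curve fit.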

[3] = Metabolic stability in human liver microsomes after 30 mins; format: ADME, Microsome; conditions: read-out: Stability
Summary of the method: (§1)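 Human or rat liver microsomes, […], incubated 30 min with compound; percent parent remaining.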

[4] = Metabolic stability in rat liver microsome after 30 mins; format: ADME; conditions: liver microsomes, read-out: Stability; summary of the method: as §1
Cytochrome P450 2C19 = Cytochrome P450 2C19 (Homo sapiens, UniProt P33261); test: Inhibition of CYP2C19; format: ADME
[5] = Apparent permeability across Caco-2 cells; format: ADME, cell-based; conditions: human
hERG (KCNH2) = hERG (KCNH2) (Homo sapiens, UniProt Q12809); test: Inhibition of hERG at 20 uM by rubidium efflux assay; format: toxicity
[6] = target: Prostaglandin E2 receptor EP4 subtype (Homo sapiens, UniProt P35408); test: Inhibition of human recombinant EP4 receptor expressed in 293EBNA cells; format: cell-based
[7] = target: Prostaglandin E2 receptor EP2 subtype (Homo sapiens, UniProt P43116); test: Inhibition of human recombinant EP2 receptor expressed in 293EBNA cells; format: cell-based
Cytochrome P450 2C9 = Cytochrome P450 2C9 (Homo sapiens, UniProt P11712); test: Inhibition of CYP2C9; format: ADME
Cytochrome P450 3A4 = Cytochrome P450 3A4 (Homo sapiens, UniProt P08684); test: Inhibition of CYP3A4; format: ADME
Cytochrome P450 2D6 = Cytochrome P450 2D6 (Homo sapiens, UniProt P10635); test: Inhibition of CYP2D6; format: ADME
Cytochrome P450 1A2 = target: T2, Cytochrome P450 1A2 (Homo sapiens, UniProt P05177); test: Inhibition of CYP1A2; format: ADME
T2 sequence (P05177 whole entry): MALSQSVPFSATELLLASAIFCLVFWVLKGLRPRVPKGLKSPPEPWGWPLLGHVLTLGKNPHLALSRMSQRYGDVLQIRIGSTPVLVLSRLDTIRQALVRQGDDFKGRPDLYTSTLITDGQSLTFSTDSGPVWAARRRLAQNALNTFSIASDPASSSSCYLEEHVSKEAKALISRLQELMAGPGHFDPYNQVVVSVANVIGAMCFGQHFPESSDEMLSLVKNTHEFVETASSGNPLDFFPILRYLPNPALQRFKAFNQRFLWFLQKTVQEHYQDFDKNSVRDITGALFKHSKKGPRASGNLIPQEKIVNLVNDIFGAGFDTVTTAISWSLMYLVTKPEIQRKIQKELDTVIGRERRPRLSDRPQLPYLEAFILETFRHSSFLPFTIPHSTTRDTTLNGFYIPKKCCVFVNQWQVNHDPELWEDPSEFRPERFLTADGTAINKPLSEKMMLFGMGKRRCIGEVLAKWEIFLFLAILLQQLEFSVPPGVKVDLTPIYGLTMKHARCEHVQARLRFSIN

T1 sequence (P43119 whole entry): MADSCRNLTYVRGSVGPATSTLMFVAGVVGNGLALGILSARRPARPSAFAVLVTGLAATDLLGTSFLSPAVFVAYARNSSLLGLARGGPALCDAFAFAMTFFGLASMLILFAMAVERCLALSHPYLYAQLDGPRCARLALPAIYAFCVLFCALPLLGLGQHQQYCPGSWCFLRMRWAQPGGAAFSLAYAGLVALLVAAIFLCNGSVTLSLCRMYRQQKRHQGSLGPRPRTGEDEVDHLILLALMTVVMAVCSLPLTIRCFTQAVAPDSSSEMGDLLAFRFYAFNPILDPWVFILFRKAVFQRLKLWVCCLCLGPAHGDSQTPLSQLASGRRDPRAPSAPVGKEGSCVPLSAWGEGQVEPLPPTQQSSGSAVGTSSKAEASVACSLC
Sequence of Cytochrome P450 2C9 (P11712 whole entry): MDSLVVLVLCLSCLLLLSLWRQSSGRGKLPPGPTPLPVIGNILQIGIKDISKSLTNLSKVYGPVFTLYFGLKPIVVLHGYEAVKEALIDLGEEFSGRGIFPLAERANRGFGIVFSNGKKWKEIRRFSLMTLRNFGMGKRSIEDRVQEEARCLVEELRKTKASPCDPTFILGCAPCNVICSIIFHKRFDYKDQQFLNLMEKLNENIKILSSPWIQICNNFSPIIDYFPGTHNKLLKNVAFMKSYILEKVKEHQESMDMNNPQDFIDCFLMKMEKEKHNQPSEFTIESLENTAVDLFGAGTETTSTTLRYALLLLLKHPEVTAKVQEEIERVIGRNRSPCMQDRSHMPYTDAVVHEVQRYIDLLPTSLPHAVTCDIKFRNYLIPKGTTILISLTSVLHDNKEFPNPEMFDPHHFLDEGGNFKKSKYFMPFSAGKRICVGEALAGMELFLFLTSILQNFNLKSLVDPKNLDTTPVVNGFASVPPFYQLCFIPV
Sequence of Cytochrome P450 3A4 (P08684 whole entry): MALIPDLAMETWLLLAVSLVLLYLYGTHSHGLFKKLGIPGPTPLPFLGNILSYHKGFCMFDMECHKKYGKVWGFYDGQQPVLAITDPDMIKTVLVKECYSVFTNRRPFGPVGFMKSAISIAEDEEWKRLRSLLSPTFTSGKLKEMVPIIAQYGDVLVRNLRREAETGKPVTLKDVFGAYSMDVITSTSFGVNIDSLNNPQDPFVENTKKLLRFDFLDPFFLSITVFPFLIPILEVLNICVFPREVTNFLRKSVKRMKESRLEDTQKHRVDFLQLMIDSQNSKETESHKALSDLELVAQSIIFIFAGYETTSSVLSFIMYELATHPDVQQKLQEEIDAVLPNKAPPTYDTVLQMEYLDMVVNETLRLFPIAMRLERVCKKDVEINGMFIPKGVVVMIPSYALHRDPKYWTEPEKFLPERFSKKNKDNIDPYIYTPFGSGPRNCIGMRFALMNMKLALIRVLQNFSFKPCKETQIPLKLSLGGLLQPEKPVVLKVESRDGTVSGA
Sequence of Prostaglandin E2 receptor EP2 subtype (P43116 whole entry): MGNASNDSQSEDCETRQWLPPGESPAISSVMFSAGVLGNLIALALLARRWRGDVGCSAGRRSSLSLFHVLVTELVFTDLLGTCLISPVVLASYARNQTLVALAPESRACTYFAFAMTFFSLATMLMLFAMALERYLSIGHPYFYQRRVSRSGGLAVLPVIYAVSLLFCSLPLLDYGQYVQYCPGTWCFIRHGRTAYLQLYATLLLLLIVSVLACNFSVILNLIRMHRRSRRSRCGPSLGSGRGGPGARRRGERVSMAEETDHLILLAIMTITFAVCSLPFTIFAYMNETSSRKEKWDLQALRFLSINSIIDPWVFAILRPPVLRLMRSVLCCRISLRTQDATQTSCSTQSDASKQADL
Sequence of Cytochrome P450 2C19 (P33261 whole entry): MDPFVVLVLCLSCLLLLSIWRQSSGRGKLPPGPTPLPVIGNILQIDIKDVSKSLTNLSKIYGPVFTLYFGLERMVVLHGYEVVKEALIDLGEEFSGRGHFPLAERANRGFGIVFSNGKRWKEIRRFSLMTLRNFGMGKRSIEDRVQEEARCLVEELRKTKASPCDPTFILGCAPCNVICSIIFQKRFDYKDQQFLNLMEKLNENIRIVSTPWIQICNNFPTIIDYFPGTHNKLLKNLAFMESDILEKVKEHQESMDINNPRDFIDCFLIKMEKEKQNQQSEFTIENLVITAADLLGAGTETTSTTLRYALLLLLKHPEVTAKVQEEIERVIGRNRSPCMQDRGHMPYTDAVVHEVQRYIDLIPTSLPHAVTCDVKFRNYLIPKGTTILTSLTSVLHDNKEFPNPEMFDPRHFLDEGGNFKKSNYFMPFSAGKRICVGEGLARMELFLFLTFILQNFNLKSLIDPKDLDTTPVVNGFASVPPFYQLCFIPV
Sequence of Cytochrome P450 2D6 (P10635 whole entry): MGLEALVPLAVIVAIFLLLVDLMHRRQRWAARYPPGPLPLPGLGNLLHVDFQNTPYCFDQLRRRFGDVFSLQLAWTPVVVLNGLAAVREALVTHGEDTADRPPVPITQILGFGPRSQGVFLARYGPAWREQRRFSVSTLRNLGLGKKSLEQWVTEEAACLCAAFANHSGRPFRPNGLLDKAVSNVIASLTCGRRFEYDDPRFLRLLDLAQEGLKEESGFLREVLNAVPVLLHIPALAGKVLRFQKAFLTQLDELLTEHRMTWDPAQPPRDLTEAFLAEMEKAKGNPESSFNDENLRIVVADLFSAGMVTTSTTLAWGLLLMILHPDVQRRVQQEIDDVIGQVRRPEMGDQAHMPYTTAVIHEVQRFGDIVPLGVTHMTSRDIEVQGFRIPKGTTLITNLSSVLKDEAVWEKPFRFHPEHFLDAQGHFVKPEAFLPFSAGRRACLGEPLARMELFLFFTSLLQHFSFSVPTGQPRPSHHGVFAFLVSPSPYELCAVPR
Sequence of hERG (KCNH2) (Q12809 whole entry): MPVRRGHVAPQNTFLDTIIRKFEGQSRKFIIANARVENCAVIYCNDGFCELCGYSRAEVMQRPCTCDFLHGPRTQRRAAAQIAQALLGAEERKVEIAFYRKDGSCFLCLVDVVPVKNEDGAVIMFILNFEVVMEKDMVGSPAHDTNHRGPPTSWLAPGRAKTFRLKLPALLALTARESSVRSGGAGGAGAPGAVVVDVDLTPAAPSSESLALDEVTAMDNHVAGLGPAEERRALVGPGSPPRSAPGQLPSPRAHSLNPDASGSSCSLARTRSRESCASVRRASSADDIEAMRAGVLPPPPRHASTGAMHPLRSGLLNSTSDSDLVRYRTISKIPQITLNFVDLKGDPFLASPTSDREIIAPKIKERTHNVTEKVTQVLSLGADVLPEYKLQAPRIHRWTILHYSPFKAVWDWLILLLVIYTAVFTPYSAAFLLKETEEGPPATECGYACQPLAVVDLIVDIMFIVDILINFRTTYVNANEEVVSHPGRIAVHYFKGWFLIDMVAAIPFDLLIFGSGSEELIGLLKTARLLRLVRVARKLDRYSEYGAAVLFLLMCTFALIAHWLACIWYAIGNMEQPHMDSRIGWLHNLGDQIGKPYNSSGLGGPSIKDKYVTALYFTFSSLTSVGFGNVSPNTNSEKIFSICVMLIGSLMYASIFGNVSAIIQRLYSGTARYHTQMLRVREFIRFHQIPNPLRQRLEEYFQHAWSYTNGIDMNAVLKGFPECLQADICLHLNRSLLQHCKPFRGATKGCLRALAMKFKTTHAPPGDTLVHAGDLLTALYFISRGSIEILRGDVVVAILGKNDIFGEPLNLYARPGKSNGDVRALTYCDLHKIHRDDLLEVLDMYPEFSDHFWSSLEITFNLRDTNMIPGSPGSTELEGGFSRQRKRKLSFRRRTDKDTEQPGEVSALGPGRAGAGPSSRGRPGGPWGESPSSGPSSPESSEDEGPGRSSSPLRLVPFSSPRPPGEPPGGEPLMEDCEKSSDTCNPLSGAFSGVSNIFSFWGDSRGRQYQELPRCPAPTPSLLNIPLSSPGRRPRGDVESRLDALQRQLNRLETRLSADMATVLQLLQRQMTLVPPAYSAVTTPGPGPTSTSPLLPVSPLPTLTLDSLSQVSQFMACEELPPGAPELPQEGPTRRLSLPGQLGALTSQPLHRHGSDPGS
Sequence of Prostaglandin E2 receptor EP4 subtype (P35408 whole entry): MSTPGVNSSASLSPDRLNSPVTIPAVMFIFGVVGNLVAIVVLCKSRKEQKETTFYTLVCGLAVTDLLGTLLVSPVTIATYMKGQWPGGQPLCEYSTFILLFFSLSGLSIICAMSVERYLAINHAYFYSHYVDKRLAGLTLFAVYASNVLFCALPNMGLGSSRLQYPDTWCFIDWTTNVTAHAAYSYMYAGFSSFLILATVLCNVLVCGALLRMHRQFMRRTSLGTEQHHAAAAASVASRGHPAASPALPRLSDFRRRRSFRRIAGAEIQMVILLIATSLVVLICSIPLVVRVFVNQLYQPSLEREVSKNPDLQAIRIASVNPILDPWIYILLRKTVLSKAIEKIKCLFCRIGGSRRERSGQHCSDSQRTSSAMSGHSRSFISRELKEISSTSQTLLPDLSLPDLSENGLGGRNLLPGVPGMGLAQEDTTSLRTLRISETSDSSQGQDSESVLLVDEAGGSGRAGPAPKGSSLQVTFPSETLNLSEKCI

Row | Structure (SMILES) | IC50 (Prostacyclin receptor [1]) [µM] | IC50 (Prostacyclin receptor [2]) [µM] | further results
1 | CC(=O)Nc1cccc(-c2ccc(Cc3ocnc3C(=O)N(C)C)cc2)c1 | 12.4 | 3.58 | –
2 | CC(=O)Nc1cccc(-c2ccc(Cc3ocnc3C(=O)NCCc3ccccc3)cc2)c1 | 0.721 | 0.138 | –
3 | CC(=O)Nc1cccc(-c2ccc(Cc3ocnc3C(=O)Nc3ccccc3)cc2)c1 | 3.48 | 0.828 | –
4 | CC(=O)Nc1cccc(-c2ccc(Cc3ocnc3C(=O)N(C)CCc3ccccc3)cc2)c1 | 7.16 | 2.13 | –
5 | CC(=O)Nc1cccc(-c2ccc(Cc3ocnc3C(=O)NC[C@H](C)c3ccccc3)cc2)c1 | 0.053 | 0.051 | remaining at 0.5 h [3]: 12%; remaining at 0.5 h [4]: 11%
6 | CC(=O)Nc1cccc(-c2ccc(Cc3ocnc3C(=O)NC[C@@H](C)c3ccccc3)cc2)c1 | 0.916 | 0.296 | –
7 | CC(=O)Nc1cccc(-c2ccc(Cc3ocnc3C(=O)N[C@H](Cc3ccccc3)C(=O)O)cc2)c1 | 4.2 | 0.831 | –
8 | CC(=O)Nc1cccc(-c2ccc(Cc3ocnc3C(=O)NCCc3ccccn3)cc2)c1 | 7.6 | 1.01 | –
9 | CC(=O)Nc1cccc(-c2ccc(Cc3ocnc3C(=O)NCCc3ccncc3)cc2)c1 | 4.71 | 0.476 | –
10 | CC(=O)Nc1cccc(-c2ccc(Cc3ocnc3C(=O)NCc3ccccc3)cc2)c1 | 0.561 | 0.066 | remaining at 0.5 h [3]: 63%; remaining at 0.5 h [4]: 33%
11 | CC(=O)Nc1cccc(-c2ccc(Cc3ocnc3C(=O)N[C@H]3C[C@@H]3c3ccccc3)cc2)c1 | 0.331 | 0.358 | –
12 | CNC(=O)c1ncoc1Cc1ccc(-c2cccc(NC(C)=O)c2)cc1 | 12.2 | 3.31 | –
13 | CC(=O)Nc1cccc(-c2ccc(Cc3ocnc3C(=O)NCCN(C)C)cc2)c1 | 34.1 | 3.31 | –
14 | CC(=O)Nc1cccc(-c2ccc(Cc3ocnc3C(=O)N[C@@H](Cc3ccccc3)C(=O)O)cc2)c1 | 0.476 | 0.016 | IC50 (Cytochrome P450 2C19): > 20 µM; Papp [5]: 5.5 ×10⁻⁶ cm/s; inhibition at 20 µM (hERG (KCNH2)): 5%; IC50 [6]: 24 µM; IC50 [7]: 32 µM; IC50 (Cytochrome P450 2C9): 5.1 µM; remaining at 0.5 h [3]: 100%; remaining at 0.5 h [4]: 91%; IC50 (Cytochrome P450 3A4): > 20 µM; IC50 (Cytochrome P450 2D6): > 20 µM; IC50 (Cytochrome P450 1A2): > 20 µM
15 | CC(=O)Nc1cccc(-c2ccc(Cc3ocnc3C(=O)NCCc3cccnc3)cc2)c1 | 4.95 | 0.741 | –
16 | CC(=O)Nc1cccc(-c2ccc(Cc3ocnc3C(=O)NC(C)c3ccccc3)cc2)c1 (racemic) | 1.23 | 0.278 | –
17 | CC(=O)Nc1cccc(-c2ccc(Cc3ocnc3C(=O)NCC(C)c3ccccc3)cc2)c1 (racemic) | 0.077 | – | –
